# Bioassay records from PubChem BioAssay.
# DNMT1 inh: DNMT1 (human) enzyme inhibition; P26358; DNMT1 molecular beacon, Hinp1I cleavage, fluorescence; inhibition (reported as % activation of signal), % at 10 µM; 0.83% of 360,000 active; AID 588458; in the data active = inhibition above about 50%
# LMPTP inh: blocks human LMPTP phosphatase; P24666; recombinant LMPTP-A, OMFP fluorogenic substrate, fluorescence intensity; inhibition, % at 20 µM; 0.22% of 360,000 active; AID 651560;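 active = compounds that cut the enzyme signal by at least half of the control window in the single-dose screen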;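 also: plate controls were DMSO wells with enzyme plus substrate for no effect and substrate without enzyme for full effect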
# Target sequence (P24666 whole entry, looked up): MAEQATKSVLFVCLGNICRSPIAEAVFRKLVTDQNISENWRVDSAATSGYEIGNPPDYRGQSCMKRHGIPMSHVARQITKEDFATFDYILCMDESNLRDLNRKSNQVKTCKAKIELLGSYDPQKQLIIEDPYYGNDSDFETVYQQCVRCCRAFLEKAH
#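 Test system – LMPTP-A enzyme · Amount – LMPTP-A at 0.625 nM final in the reaction · Buffer or medium – Bis-Tris pH 6.0, DTT, detergent · Reagent – OMFP 400 µM · Doses – single 20 µM dose · Schedule – reaction 50 min, room temperature, dark · Detection – fluorescence intensity of OMFP turnover product · Evaluation – percent inhibition versus substrate-only and uninhibited controls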
# Scp1 inh: Scp-1 (human) phosphatase inhibition; 0.88% of 340,000 active; Recombinant Scp1, phosphopeptide, malachite green phosphate absorbance; AID 493091; inhibition, % at 20 µM;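 active = inhibition above about 50% at 20 µM, limit read from the data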;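 also: plate controls were DMSO wells with enzyme for no effect and wells lacking enzyme for full effect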
# Target sequence (Q9GZU7 76-261 limits assumed): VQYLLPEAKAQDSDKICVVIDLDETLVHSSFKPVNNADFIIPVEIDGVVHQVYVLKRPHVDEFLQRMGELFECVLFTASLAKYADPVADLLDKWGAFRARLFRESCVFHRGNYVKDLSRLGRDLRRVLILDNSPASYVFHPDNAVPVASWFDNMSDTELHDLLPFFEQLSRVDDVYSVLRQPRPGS
#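 Test system: SCP-1 phosphatase catalytic domain, residues 76-261; measured by: colorimetric phosphate reagent with accelerator and stabiliser, absorbance at 630 nm; timing: enzyme reaction 45 min at room temperature, colour 5 min, stabilisation 30 min; also added: Phosphorylated 17-residue peptide substrate; compound dosing: one concentration, 20 µM, with 1.0% DMSO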
# SUMO1-SIM PPI: alters human SUMO1 binding to SIM partners; P63165; 0.33% of 360,000 active; AID 602429; SUMO1 binding to a labelled peptide, TR-FRET, 1 h; inhibition, % at 20 µM; in the data active = inhibition above about 37%
# Target sequence (P63165 whole entry, looked up): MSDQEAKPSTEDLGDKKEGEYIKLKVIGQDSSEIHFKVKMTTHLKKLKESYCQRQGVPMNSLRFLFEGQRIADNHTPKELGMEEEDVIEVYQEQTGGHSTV
# STEP inh: inhibitors of human striatal-enriched phosphatase STEP; inhibition, % at 20 µM; 0.25% of 360,000 active; recombinant STEP, OMFP fluorogenic substrate, fluorescence; P54829;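 active = inhibition at 20 µM, scaled per plate between control wells, above about 37%, limit read from the data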;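 also: 0% = DMSO with enzyme and substrate and 100% = substrate only without enzyme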
#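 material = STEP tyrosine phosphatase | reagent = fluorogenic phosphatase substrate OMFP at 25 µM final | doses = single compound dose of 20 µM, 1% DMSO final | schedule = 20 min reaction, room temperature, in the dark | measured by = fluorescence, 480/540 nm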
# NadD block: blocks S. aureus nicotinate mononucleotide adenylyltransferase. 0.78% of 360,000 active. inhibition, % at 20 µM. purified NadD enzyme, colorimetric absorbance read-out. AID 602399; in the data active = inhibition above about 26%
# NadD inh conf: NadD (S. aureus) inhibition, single concentration confirmation | shares compounds with NadD block | purified S. aureus NadD, colorimetric enzyme assay | inhibition, % at 20 µM | 13% of 2,000 active | AID 624309; in the data active = inhibition mostly above about 42%, no sharp cut-off; inactive = mostly below about 42%
# Active calls of the source: *; · = not tested or not shown. The list is not random: actives were taken first. Their share in the collection is about 2.4%.
SMILES,DNMT1 inh,LMPTP inh,Scp1 inh,SUMO1-SIM PPI,STEP inh,NadD block,NadD inh conf
C#CCNC(=O)C1=C[C@@H](C2CC2)[C@H](CCCO)[C@@H](OCC)O1,0.5,-1.6,-4.4,-0.8,0.2,-1.0,·
Cc1nc(CC(=O)N/N=C/c2ccc(OCC(=O)O)cc2)cs1,4.7,1.0,23.9,-1.2,-0.8,2.1,·
O=C(Nc1ccc2oc(-c3ccncc3)nc2c1)c1ccco1,-1.4,4.0,45.7,22.9,2.4,8.7,·
O=C(Nc1ccc(-c2csc(Nc3ccccc3)n2)cc1)c1cc([N+](=O)[O-])cc(C(F)(F)F)c1,-17.6,5.0,4.0,-1.4,-2.6,32.1*,12.4
O=C(Nc1ccc(F)cc1)Nc1ccccc1C(=O)NCCN1CCNC1=O,-0.7,0.3,-7.2,-0.6,-1.0,-8.5,·
COc1ccccc1C(=O)NCC(=O)NCc1cc(=O)n(C)c(=O)n1C,2.1,-0.6,3.1,1.8,-1.2,61.8*,-2.8
CC(C)C[C@H]1CNC(=S)N1CC1CCCN1C[C@H](Cc1ccc(O)cc1)N1C[C@H](Cc2ccccc2)N(CC2CCCCC2)C1=S (stereo partly specified),-6.2,3.4,21.3,-1.4,2.0,27.9,·
c1cncc(CNCc2ccco2)c1,-8.0,-2.6,1.4,4.9,0.7,-1.0,·
O=C(Nc1c(C(=O)c2ccccc2)oc2ccccc12)c1cc(-c2ccccc2O)n[nH]1,3.6,0.6,-14.6,1.3,-4.2,33.6*,32.0
Cc1ccc(C2(c3ccc(C)cc3)CC2C(=O)Nc2ccc([N+](=O)[O-])cc2O)cc1 (stereo unspecified),-17.6,6.9,-20.2,-2.4,-0.2,47.5*,43.4
Cc1ccccc1NC(=O)c1ccc(NS(=O)(=O)c2cc(C(C)(C)C)cc(C)c2C)cc1,-16.9,3.7,-14.3,-3.5,-3.0,41.4*,25.7
Cc1cccc(-c2nnc(SC(C)C(=O)N3CCOCC3)o2)c1 (stereo unspecified),-1.4,-0.5,-8.3,-2.1,-2.2,-0.2,·
CCc1ccc(N(C(=O)c2csnn2)C(C(=O)NC(C)(C)CC)c2cccnc2)cc1 (stereo unspecified),-5.4,-1.0,-5.5,-4.8,1.0,-2.5,·
CCN=C1NN=C(c2cc(C)n(Cc3ccco3)c2C)CS1,-0.3,2.2,7.1,-0.9,0.7,37.1*,6.9
c1ccc(CCN(Cc2ccccc2)C2CCN(C3CCCC3)CC2)cc1,0.5,-1.3,-2.5,2.0,-2.7,-8.1,·
Cc1cc(C)c2cc(CN(Cc3ccc4c(c3)OCO4)Cc3nnnn3Cc3ccco3)c(=O)[nH]c2c1,-6.9,3.0,8.9,2.3,-0.3,37.0*,9.8
O=C1CCCC2=C1C1(CCCC1)N=C(Nc1nc3cc(-c4ccccc4)ccc3o1)N2,-15.7,4.3,·,0.9,0.4,39.6*,12.6
FC(F)(F)c1ccccc1Cc1c(-c2ccc(Cl)cc2)nc2c3ccccc3ccn12,·,4.0,·,-1.4,·,33.1*,8.9
COc1ccc(NS(=O)(=O)c2cc3c(cc2C)N(C(C)=O)CCO3)cc1OC,-0.8,0.3,-1.2,-2.4,-2.2,1.1,·
COc1ccc(NC(=O)CS(=O)CC(=O)Nc2cccnc2)cc1 (stereo unspecified),-0.5,-0.1,-3.1,0.0,-0.9,-1.8,·
COc1ccc(CC(N)c2csc(NC(=O)Nc3ccccc3-c3ccccc3)n2)cc1 (stereo unspecified),-16.2,1.6,·,-48.7,3.1,31.4*,7.2
N#C/C(=C\c1ccc(-c2ccccc2[N+](=O)[O-])o1)C(=O)Nc1nc(-c2cccs2)cs1,28.2,4.1,-4.6,6.2,0.4,34.0*,-5.1
Cc1ccc(C)c(N(CC(=O)NC2CCCC2)C(=O)c2cc3cc4cccc(C)c4nc3s2)c1,-3.9,4.2,7.3,-4.9,0.3,31.7*,11.5
